Experimental data: ChEMBL document CHEMBL1772996, “Bioactive constituents from the roots of Panax japonicus var. major and development of a LC-MS/MS method for distinguishing between natural and artifactual compounds” (J Nat Prod, 2011)
The source made the active and inactive calls. The rule behind the calls is not given here.

Key:
Neutrophil [1] = test: Inhibition of fMLP/CB-stimulated superoxide anion generation in human neutrophils; assay type: functional, cell-based
Procedure, shortened: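 Isolated human neutrophils (dextran sedimentation, Ficoll Hypaque, hypotonic lysis; >98% viable) with 0.5 mg/mL ferricytochrome c and 1 mM Ca2+, 37 °C 2 min, compound 5 min; CB 1 μg/mL 3 min, then 100 nM FMLP 10 min; SOD-inhibitable cytochrome c reduction followed continuously at 550 nm with stirring; mean ± S.E.M., n = 3–4; top concentration 30 μM.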

KB = test: Cytotoxicity against human KB cells assessed as growth inhibition after 3 days by sulforhodamine B assay; assay type: functional
Neutrophil [2] = test: Inhibition of fMLP/CB-activated human neutrophil degranulation assessed as inhibition of elastase release using MeO-Suc-Ala-Ala-Pro-Val-p-nitroanilide as a substrate after 5 mins; assay type: functional, cell-based
Procedure, shortened: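 Neutrophils from dextran sedimentation, Ficoll Hypaque centrifugation and hypotonic erythrocyte lysis (>98% viable by trypan blue), held in Ca2+-free HBSS pH 7.4 at 4 °C; 5×10^5/mL cells with 100 μM substrate equilibrated 37 °C 2 min, compound 5 min, then 100 nM FMLP plus 0.5 μg/mL CB; A405 monitored continuously; expressed as % of initial rate in drug-free activated control; mean ± S.E.M., n = 3–4; top concentration 30 μM.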

DU-145 = test: Cytotoxicity against human DU145 cells assessed as growth inhibition after 3 days by sulforhodamine B assay; assay type: functional
HCT-8 = test: Cytotoxicity against human HCT8 cells assessed as growth inhibition after 3 days by sulforhodamine B assay; assay type: functional, cell-based
A549 = test: Cytotoxicity against human A549 cells assessed as growth inhibition after 3 days by sulforhodamine B assay; assay type: functional, cell-based
Neutrophil [3] = test: Inhibition of superoxide anion generation in human neutrophils in response to fMLP/CB
[4] = Inhibition of yeast alpha-glucosidase assessed as p-nitrophenol release after 20 mins by microplate spectrophotometer; design: species or system Saccharomyces cerevisiae

| Structure (SMILES) | IC50 (Neutrophil [1]) [µM] | IC50 (Neutrophil [2]) [µM] | IC50 (Neutrophil [3]) [µM] | IC50 [4] [µM] | growth inhibition (GI) (KB) | growth inhibition (GI) (DU-145) | growth inhibition (GI) (HCT-8) | growth inhibition (GI) (A549) |
| --- | --- | --- | --- | --- | --- | --- | --- | --- |
| C[C@H]1O[C@H](O[C@H]2[C@H](O)[C@@H](O)[C@@H](O[C@H]3[C@H](O)[C@@H](O)C(O)O[C@@H]3CO)O[C@@H]2CO)[C@H](O)[C@@H](O)[C@@H]1N[C@H]1C=C(CO)[C@@H](O)[C@H](O)[C@H]1O (some centres undefined) [ACARBOSE] |  |  |  | 678 |  |  |  |  |
| CC1(C)CC[C@]2(C(=O)O[C@@H]3O[C@H](CO)[C@@H](O)[C@H](O)[C@H]3O)CC[C@]3(C)C(=CC[C@@H]4[C@@]5(C)CC[C@H](O[C@@H]6O[C@H](C(=O)O[C@@H]7O[C@H](CO)[C@@H](O)[C@H](O)[C@H]7O)[C@@H](O[C@@H]7O[C@@H](CO)[C@H](O)[C@H]7O)[C@H](O)[C@H]6O)C(C)(C)[C@@H]5CC[C@]43C)[C@@H]2C1 | 1.56 | 1.87 |  |  | inactive | inactive | inactive | inactive |
| COC(=O)[C@H]1O[C@@H](O[C@H]2CC[C@]3(C)[C@H]4CC=C5[C@@H]6CC(C)(C)CC[C@]6(C(=O)O[C@@H]6O[C@H](CO)[C@@H](O)[C@H](O)[C@H]6O)CC[C@@]5(C)[C@]4(C)CC[C@H]3C2(C)C)[C@H](O[C@H]2OC[C@@H](O)[C@H](O)[C@H]2O)[C@@H](O)[C@@H]1O [PSEUDOGINSENOSIDE RT1 METHYL ESTER] | 5.26 | 7.75 |  |  | inactive | inactive | inactive | inactive |
| CCCCOC(=O)[C@H]1O[C@@H](O[C@H]2CC[C@]3(C)[C@H]4CC=C5[C@@H]6CC(C)(C)CC[C@]6(C(=O)O[C@@H]6O[C@H](CO)[C@@H](O)[C@H](O)[C@H]6O)CC[C@@]5(C)[C@]4(C)CC[C@H]3C2(C)C)[C@H](O)[C@@H](O)[C@@H]1O[C@@H]1O[C@@H](CO)[C@H](O)[C@H]1O [TAIBAIENOSIDE I] | 2.24 | 1.36 |  |  | inactive | inactive | inactive | inactive |

More lines, main results first:

| IC50 (Neutrophil [1]) [µM] | IC50 (Neutrophil [2]) [µM] | IC50 (Neutrophil [3]) [µM] | IC50 [4] [µM] | Structure (SMILES) | growth inhibition (GI) (KB) | growth inhibition (GI) (DU-145) | growth inhibition (GI) (HCT-8) | growth inhibition (GI) (A549) |
| --- | --- | --- | --- | --- | --- | --- | --- | --- |
| 3.73 | 7.28 |  |  | CCCCOC(=O)[C@H]1O[C@@H](O[C@H]2CC[C@]3(C)[C@H]4CC=C5[C@@H]6CC(C)(C)CC[C@]6(C(=O)O[C@@H]6O[C@H](CO)[C@@H](O)[C@H](O)[C@H]6O)CC[C@@]5(C)[C@]4(C)CC[C@H]3C2(C)C)[C@H](O)[C@@H](O)[C@@H]1O | inactive | inactive | inactive | inactive |
|  | 1.97 | 13.6 |  | COC(=O)[C@H]1O[C@@H](O[C@H]2CC[C@]3(C)[C@H]4CC=C5[C@@H]6CC(C)(C)CC[C@]6(C(=O)O[C@@H]6O[C@H](CO)[C@@H](O)[C@H](O)[C@H]6O)CC[C@@]5(C)[C@]4(C)CC[C@H]3C2(C)C)[C@H](O)[C@@H](O)[C@@H]1O | inactive | inactive | inactive | inactive |
| 1.37 | 0.75 |  |  | CC1(C)CC[C@]2(C(=O)O)CC[C@]3(C)C(=CC[C@@H]4[C@@]5(C)CC[C@H](O)C(C)(C)[C@@H]5CC[C@]43C)[C@@H]2C1 [OLEANOLIC_ACID] | inactive | inactive | inactive | inactive |
| 19.4 | 44.5 |  |  | CC1(C)CC[C@]2(C(=O)O[C@@H]3O[C@H](CO)[C@@H](O)[C@H](O)[C@H]3O)CC[C@]3(C)C(=CC[C@@H]4[C@@]5(C)CC[C@H](O[C@@H]6O[C@H](C(=O)O)[C@@H](O)[C@H](O)[C@H]6O[C@H]6OC[C@@H](O)[C@H](O)[C@H]6O)C(C)(C)[C@@H]5CC[C@]43C)[C@@H]2C1 [PSEUDOGINSENOSIDE RT1] | inactive | inactive | inactive | inactive |
| 2.88 | 4.76 |  |  | CC1(C)CC[C@]2(C(=O)O[C@@H]3O[C@H](CO)[C@@H](O)[C@H](O)[C@H]3O)CC[C@]3(C)C(=CC[C@@H]4[C@@]5(C)CC[C@H](O[C@@H]6O[C@H](C(=O)O)[C@@H](O)[C@H](O)[C@H]6O)C(C)(C)[C@@H]5CC[C@]43C)[C@@H]2C1 [CHIKUSETSUSAPONIN IVA] | inactive | inactive | inactive | inactive |
